BindingDB's records for doi:10.1016/j.bmc.2012.05.040 (Imperial College, 2012)

How the values were obtained:
[1] = biological target: T1, M-phase inducer phosphatase 1 (Homo sapiens, UniProt P30304); experiment: Inhibition of N-terminal His-tagged Cdc25a catalytic domain expressed in Escherichia coli BL21(DE3) using 3-O-Methylfluorescein phosphate as substrate incubated for 10 mins prior to substrate addition by fluorometry
T1 sequence (P30304 whole entry): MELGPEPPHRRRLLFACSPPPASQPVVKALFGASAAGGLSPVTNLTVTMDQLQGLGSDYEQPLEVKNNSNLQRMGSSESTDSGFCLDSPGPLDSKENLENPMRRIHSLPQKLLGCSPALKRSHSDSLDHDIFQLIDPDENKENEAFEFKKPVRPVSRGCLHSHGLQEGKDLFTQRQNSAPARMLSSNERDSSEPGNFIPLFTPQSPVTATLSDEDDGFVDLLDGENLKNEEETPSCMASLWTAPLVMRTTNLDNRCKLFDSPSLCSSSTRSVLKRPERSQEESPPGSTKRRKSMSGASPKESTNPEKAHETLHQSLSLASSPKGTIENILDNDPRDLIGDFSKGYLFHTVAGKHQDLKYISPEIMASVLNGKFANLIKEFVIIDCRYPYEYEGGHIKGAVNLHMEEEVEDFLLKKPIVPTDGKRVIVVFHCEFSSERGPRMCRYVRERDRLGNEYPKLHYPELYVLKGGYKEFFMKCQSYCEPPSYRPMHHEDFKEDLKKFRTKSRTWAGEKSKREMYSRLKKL
Summary of the method: (§1)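 OMFP phosphatase assay, 20 °C, in 100 mM Tris pH 7.4 with 2 mM DTT. OMFP is taken from a 20 mM DMSO stock and diluted in 1% DMSO. It is used near each enzyme's KM, which is determined beforehand. Enzyme and arylstibonate are preincubated 10 min at RT, then OMFP is added. OMF release is read by fluorescence (ex 485, em 525 nm). Dose-response curves give IC50.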

[2] = biological target: Dual specificity protein phosphatase 3 (Homo sapiens, UniProt P51452); experiment: Inhibition of human recombinant His-tagged VHR using 3-O-Methylfluorescein phosphate as substrate incubated for 10 mins prior to substrate addition by fluorometry; summary of the method: as §1
Sequence of Dual specificity protein phosphatase 3 (P51452 whole entry): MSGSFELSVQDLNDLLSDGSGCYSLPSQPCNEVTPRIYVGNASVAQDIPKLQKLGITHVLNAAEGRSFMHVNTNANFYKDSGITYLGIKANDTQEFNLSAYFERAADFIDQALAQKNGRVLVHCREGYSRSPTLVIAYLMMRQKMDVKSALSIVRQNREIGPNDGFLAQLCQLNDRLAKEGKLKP

[3] = biological target: T2, Receptor-type tyrosine-protein phosphatase beta (Homo sapiens, UniProt P23467); experiment: Inhibition of PTP-beta receptor using 3-O-Methylfluorescein phosphate as substrate incubated for 10 mins prior to substrate addition by fluorometry; summary of the method: as §1
T2 sequence (P23467 whole entry, the tested form may be a part): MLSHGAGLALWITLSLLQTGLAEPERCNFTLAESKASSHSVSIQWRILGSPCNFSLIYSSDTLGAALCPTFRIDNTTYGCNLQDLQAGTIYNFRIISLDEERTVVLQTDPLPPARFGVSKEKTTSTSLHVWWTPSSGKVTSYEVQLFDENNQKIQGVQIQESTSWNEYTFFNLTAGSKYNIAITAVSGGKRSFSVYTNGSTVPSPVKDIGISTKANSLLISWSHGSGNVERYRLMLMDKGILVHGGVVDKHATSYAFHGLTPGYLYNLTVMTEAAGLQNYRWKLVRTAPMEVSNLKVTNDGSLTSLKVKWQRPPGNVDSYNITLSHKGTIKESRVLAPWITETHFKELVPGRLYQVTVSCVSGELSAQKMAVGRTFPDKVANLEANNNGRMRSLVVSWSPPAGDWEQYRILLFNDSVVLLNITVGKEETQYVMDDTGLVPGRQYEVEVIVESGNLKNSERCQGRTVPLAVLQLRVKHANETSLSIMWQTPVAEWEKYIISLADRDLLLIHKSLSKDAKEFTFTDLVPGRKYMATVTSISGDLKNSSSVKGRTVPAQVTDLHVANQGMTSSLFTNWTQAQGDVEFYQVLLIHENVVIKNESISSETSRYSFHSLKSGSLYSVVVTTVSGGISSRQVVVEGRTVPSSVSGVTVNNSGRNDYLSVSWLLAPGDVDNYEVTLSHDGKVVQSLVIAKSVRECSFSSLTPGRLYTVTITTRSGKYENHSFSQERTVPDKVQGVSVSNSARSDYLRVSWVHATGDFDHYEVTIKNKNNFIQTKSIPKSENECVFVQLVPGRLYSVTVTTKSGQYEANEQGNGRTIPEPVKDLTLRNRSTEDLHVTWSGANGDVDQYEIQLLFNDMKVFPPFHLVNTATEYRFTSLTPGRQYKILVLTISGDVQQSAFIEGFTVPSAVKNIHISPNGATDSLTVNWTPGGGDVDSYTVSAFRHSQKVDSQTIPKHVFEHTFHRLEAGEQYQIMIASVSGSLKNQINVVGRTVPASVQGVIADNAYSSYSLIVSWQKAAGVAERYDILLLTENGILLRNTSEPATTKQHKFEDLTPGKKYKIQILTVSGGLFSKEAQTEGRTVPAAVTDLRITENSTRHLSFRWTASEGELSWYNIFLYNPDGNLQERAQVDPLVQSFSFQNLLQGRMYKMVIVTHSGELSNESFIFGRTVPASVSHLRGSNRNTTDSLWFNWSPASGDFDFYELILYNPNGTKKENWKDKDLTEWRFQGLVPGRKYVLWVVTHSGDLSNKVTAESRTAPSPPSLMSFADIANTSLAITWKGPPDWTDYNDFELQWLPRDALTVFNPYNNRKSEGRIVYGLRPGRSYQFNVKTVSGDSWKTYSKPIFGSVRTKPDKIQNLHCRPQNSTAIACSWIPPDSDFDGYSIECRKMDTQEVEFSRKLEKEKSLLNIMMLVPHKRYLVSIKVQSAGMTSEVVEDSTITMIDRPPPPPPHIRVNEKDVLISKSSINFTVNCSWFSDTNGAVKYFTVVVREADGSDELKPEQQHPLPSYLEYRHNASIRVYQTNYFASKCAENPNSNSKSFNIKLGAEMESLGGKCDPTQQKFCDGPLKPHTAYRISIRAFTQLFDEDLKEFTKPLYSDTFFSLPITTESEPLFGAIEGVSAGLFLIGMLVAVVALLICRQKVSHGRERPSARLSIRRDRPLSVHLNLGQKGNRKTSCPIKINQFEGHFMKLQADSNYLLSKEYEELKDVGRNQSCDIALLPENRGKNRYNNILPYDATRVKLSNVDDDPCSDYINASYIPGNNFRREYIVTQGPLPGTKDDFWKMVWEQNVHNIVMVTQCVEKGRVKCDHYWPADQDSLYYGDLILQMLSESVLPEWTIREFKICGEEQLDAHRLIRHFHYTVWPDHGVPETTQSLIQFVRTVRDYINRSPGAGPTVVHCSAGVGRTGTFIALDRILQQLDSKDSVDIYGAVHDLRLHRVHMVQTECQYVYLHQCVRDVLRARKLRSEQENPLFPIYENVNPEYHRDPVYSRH

[4] = biological target: T1, M-phase inducer phosphatase 1; experiment: Inhibition of N-terminal His-tagged Cdc25a catalytic domain expressed in Escherichia coli BL21(DE3) using 3-O-Methylfluorescein phosphate as substrate by secondary plot analysis
Summary of the method: (§2)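 Steady-state kinetics of the Cdc25a and Cdc25b catalytic domains with varying OMFP and several arylstibonate concentrations. Run at 20 °C in 100 mM Tris pH 7.4 with 2 mM DTT, after a 10 min RT enzyme–inhibitor preincubation. Fluorescence read at ex 485/em 525 nm. Michaelis–Menten plots give apparent Km and Vmax; secondary plots give Ki.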

[5] = biological target: T3, Dual specificity protein phosphatase 6 (Homo sapiens, UniProt Q16828); experiment: Inhibition of MKP3 using 3-O-Methylfluorescein phosphate as substrate incubated for 10 mins prior to substrate addition by fluorometry; summary of the method: as §1
T3 sequence (Q16828 whole entry): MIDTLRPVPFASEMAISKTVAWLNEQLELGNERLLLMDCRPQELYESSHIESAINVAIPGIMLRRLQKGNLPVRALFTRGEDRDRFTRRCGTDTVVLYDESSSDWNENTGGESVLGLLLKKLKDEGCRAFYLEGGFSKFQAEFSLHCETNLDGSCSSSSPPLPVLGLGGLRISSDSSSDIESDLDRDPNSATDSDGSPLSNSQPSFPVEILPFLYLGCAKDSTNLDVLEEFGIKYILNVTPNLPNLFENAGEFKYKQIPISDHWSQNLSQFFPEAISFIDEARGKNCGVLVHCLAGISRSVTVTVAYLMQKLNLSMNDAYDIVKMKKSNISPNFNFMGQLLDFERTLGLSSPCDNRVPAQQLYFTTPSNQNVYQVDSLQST

[6] = biological target: Phosphatidylinositol 3,4,5-trisphosphate 3-phosphatase and dual-specificity protein phosphatase PTEN (Homo sapiens, UniProt P60484); experiment: Inhibition of human PTEN using 3-O-Methylfluorescein phosphate as substrate incubated for 10 mins prior to substrate addition by fluorometry; summary of the method: as §1
Sequence of Phosphatidylinositol 3,4,5-trisphosphate 3-phosphatase and dual-specificity protein phosphatase PTEN (P60484 whole entry): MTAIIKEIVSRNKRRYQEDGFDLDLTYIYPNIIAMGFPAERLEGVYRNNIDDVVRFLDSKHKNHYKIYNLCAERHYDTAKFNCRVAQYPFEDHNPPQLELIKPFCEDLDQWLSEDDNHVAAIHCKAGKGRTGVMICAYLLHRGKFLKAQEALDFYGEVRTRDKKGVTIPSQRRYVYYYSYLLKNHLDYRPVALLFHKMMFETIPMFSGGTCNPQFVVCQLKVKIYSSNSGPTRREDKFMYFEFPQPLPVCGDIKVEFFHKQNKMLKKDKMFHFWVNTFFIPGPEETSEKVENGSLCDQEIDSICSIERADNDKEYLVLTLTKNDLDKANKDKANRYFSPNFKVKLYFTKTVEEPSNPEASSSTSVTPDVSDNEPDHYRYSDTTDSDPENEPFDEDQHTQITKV

[7] = biological target: T4, Phosphatidylglycerophosphatase and protein-tyrosine phosphatase 1 (Homo sapiens, UniProt Q8WUK0); experiment: Inhibition of PTPMT1 using 3-O-Methylfluorescein phosphate as substrate incubated for 10 mins prior to substrate addition by fluorometry; summary of the method: as §1
T4 sequence (Q8WUK0 whole entry): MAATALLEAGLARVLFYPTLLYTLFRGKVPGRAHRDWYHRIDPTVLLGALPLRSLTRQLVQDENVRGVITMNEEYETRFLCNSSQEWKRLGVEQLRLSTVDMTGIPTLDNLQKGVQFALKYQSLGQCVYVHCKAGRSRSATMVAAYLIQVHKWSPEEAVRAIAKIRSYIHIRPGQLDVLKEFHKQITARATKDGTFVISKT

[8] = biological target: T5, M-phase inducer phosphatase 3 (Homo sapiens, UniProt P30307); experiment: Inhibition of N-terminal His-tagged Cdc25c catalytic domain expressed in Escherichia coli BL21(DE3) using 3-O-Methylfluorescein phosphate as substrate incubated for 10 mins prior to substrate addition by fluorometry; summary of the method: as §1
T5 sequence (P30307 whole entry): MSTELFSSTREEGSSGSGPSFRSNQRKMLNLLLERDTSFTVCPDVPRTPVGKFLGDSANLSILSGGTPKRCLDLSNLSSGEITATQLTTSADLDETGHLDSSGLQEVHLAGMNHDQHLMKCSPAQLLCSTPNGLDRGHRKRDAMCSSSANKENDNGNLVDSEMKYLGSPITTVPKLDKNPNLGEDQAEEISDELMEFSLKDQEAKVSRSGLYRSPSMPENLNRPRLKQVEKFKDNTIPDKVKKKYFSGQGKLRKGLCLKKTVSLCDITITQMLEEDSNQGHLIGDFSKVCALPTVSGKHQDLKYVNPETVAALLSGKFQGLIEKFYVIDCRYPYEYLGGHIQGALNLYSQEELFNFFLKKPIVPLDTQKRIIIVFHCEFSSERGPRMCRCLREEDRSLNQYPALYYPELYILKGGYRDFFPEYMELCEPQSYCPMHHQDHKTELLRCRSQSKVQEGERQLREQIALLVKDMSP

[9] = biological target: T6, Tyrosine-protein phosphatase non-receptor type 1 (Homo sapiens, UniProt P18031); experiment: Inhibition of PTP1B using 3-O-Methylfluorescein phosphate as substrate incubated for 10 mins prior to substrate addition by fluorometry; summary of the method: as §1
T6 sequence (P18031 whole entry): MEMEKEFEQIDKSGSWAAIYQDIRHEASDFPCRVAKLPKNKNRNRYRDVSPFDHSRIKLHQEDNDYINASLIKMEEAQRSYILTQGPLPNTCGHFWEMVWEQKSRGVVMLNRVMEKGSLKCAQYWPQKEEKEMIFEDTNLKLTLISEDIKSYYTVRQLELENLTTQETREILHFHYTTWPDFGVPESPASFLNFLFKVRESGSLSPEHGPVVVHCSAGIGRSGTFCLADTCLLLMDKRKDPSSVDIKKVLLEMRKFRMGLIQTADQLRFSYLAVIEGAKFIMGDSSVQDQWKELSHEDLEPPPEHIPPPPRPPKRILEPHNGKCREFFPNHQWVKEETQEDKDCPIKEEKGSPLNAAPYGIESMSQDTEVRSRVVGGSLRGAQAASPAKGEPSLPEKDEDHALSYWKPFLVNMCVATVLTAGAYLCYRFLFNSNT

[10] = biological target: T7, M-phase inducer phosphatase 2 (Homo sapiens, UniProt P30305); experiment: Inhibition of N-terminal His-tagged Cdc25b catalytic domain expressed in Escherichia coli BL21(DE3) using 3-O-Methylfluorescein phosphate as substrate by secondary plot analysis; summary of the method: as §2
T7 sequence (P30305 whole entry): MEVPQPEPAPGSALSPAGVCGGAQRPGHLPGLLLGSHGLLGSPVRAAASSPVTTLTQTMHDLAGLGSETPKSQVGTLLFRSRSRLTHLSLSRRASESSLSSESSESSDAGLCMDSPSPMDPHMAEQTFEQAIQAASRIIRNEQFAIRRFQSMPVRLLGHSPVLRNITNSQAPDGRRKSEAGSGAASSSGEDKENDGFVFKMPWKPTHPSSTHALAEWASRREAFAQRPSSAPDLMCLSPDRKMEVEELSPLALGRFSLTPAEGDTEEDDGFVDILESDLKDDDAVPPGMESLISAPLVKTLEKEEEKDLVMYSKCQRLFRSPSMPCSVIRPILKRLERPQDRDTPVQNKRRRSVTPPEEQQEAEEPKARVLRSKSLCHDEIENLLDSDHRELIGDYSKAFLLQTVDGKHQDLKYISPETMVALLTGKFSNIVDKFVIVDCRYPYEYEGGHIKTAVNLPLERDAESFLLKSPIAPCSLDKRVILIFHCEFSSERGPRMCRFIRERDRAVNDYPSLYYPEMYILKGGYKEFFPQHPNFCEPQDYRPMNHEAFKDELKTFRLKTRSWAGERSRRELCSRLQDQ

[11] = biological target: T7, M-phase inducer phosphatase 2; experiment: Inhibition of N-terminal His-tagged Cdc25b catalytic domain expressed in Escherichia coli BL21(DE3) using 3-O-Methylfluorescein phosphate as substrate incubated for 10 mins prior to substrate addition by fluorometry; summary of the method: as §1
[12] = biological target: T2, Receptor-type tyrosine-protein phosphatase beta; experiment: Inhibition of PTP-beta receptor using […] as substrate by colorimetric analysis

Structure (SMILES)	IC50 [1] [µM]	IC50 [2] [µM]	IC50 [3] [µM]	Ki [4] [µM]	IC50 [5] [µM]	IC50 [6] [µM]	IC50 [7] [µM]	IC50 [8] [µM]	IC50 [9] [µM]	Ki [10] [µM]	IC50 [11] [µM]	IC50 [12] [µM]
O=C(O)CCc1ccc[c]([Sb](=[O])([OH])[OH])c1	3.15	> 100	1.62	1.7	> 100	8.87	13.4	> 100	> 100	4.7	5.67	0.1
O=C(O)/C=C/c1ccc[c]([Sb](=[O])([OH])[OH])c1 [(2E)-3-{3-[dihydroxy(oxo)--stibanyl]phenyl}prop-2-enoic acid]	0.11	> 10	0.77	0.072	> 10	10	1.62	> 10	7.93	0.369	0.6	0.1
